# Measurements taken from ChEMBL document CHEMBL3232831, “Synthetic indole and melatonin derivatives exhibit antimalarial activity on the cell cycle of the human malaria parasite Plasmodium falciparum” (Eur J Med Chem, 2014).
# pIC50: −log10 of the molar value.
# How the values were obtained:
# Plasmodium falciparum [1] = assay: Antiplasmodial activity against Plasmodium falciparum 3D7 infected in erythrocytes assessed as parasitemia level at 500 nM after 48 hrs by YOYO-1 staining-based flow cytometry relative to control; assay type: functional
# Outline: (§1)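 P. falciparum 3D7 in O+ human erythrocytes, RPMI-1640 with 10% O+ human serum, 92% N2/5% CO2/3% O2. Infected cells exposed 48 h at a single concentration. Then fixed in 2% paraformaldehyde/PBS for 24 h, permeabilized with 0.1% Triton X-100 and stained with 5 nM YOYO-1 for 30 min at 37 °C. Read on 10⁵ cells by flow cytometry. Parasitemia expressed versus solvent control; ≥3 independent experiments, one-way ANOVA with Dunnett's test.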
# Plasmodium falciparum [2] = assay: Antiplasmodial activity against asynchronous culture of Plasmodium falciparum 3D7 infected in erythrocytes assessed as reduction of melatonin-induced increase in parasitemia level at 500 nM after 48 hrs by YOYO-1 staining-based flow cytometry (reference value: 23.5 +/- 6.8 %); assay type: functional; parameters: scale not given: the % may be the effect or the level left
# Plasmodium falciparum [3] = assay: Antiplasmodial activity against ring stage synchronized Plasmodium falciparum 3D7 infected in erythrocytes assessed as parasitemia level after 48 hrs by flow cytometry relative to control; assay type: functional, organism-based; conditions: 3D7, 48 h
# Outline: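 3D7 culture was synchronized (Lambros) and infected erythrocytes were dosed at ring stage with 10 concentrations from 5 nM to 100 μM for 48 h. Parasitemia was read by YOYO-1 flow cytometry as in the single-dose assay. IC50 was obtained from sigmoid dose–response fits; ≥3 independent experiments.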
# Plasmodium falciparum [4] = assay: Antiplasmodial activity against Plasmodium falciparum 3D7 infected in erythrocytes assessed as parasitemia level at 100 nM after 48 hrs by YOYO-1 staining-based flow cytometry relative to control; assay type: functional; outline: as §1
Structure (SMILES),Activity (Plasmodium falciparum [1]) [%],Activity (Plasmodium falciparum [2]) [%],pIC50 (Plasmodium falciparum [3]),Activity (Plasmodium falciparum [4]) [%]
CC(=O)NCCc1c[nH]c2ccccc12 [NB-ACETYLTRYPTAMINE],12.9,11.3,,
COC(=O)NCCc1c[nH]c2ccc(OC)cc12,10,14.5,,
COC(=O)NCCc1c[nH]c2ccccc12,11.7,10.9,,
C[C@H]1Cc2c([nH]c3cc(Cl)c(F)cc23)[C@@]2(N1)C(=O)Nc1ccc(Cl)cc12 [CIPARGAMIN],,,8.00,
CCCCCC(=O)NCCc1c[nH]c2ccccc12,6,6.9,,
COc1ccc2[nH]cc(CCNC(=O)c3ccccc3)c2c1,10.8,9.1,5.53,
CCCC(=O)NCCc1c[nH]c2ccccc12,9.2,11,,
COc1ccc2[nH]cc(CCNC(C)=O)c2c1 [MELATONIN],,23.5,,21.9
CCCCCC(=O)NCCc1c[nH]c2ccc(OC)cc12,7.8,8.6,4.72,
CCCC(=O)NCCc1c[nH]c2ccc(OC)cc12,8,8.8,4.72,
COc1ccc2[nH]cc(CCN)c2c1 [5-METHOXYTRYPTAMINE],19.7,14.1,,
